Test results taken from ChEMBL document CHEMBL4004796, “Exploring the Bioactive Terpenoid Content of an Algerian Plant of the Genus Pulicaria: The ent-Series of Asteriscunolides” (J Nat Prod, 2017).

Legend:
Assay type in all cases: functional
[1] = Antiinflammatory activity assessed as inhibition of heat-induced albumin denaturation at 5 uM after 20 mins by spectrophotometric method relative to control
Method in brief: (§1)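 Bovine albumin fraction as a 1% aqueous solution, with test agent at 0.5−10 μM, adjusted to pH 6.3 with 1 N HCl. Incubated 20 min at 37 °C, then heated 20 min at 51 °C. After cooling, turbidity read at 660 nm. % inhibition = [(A0 − A1)/A0] × 100 versus control absorbance. Diclofenac sodium as reference.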

[2] = Antiinflammatory activity assessed as inhibition of heat-induced albumin denaturation after 20 mins by spectrophotometric method; method in brief: as §1
[3] = Antiinflammatory activity assessed as inhibition of heat-induced albumin denaturation at 1 uM after 20 mins by spectrophotometric method relative to control; method in brief: as §1
[4] = Antiinflammatory activity assessed as inhibition of heat-induced albumin denaturation at 0.5 uM after 20 mins by spectrophotometric method relative to control; method in brief: as §1
[5] = Antiinflammatory activity assessed as inhibition of heat-induced albumin denaturation at 10 uM after 20 mins by spectrophotometric method relative to control; method in brief: as §1
Rattus norvegicus [6] = experiment: Antiinflammatory activity in Wistar rat assessed as inhibition of carrageenan-induced paw edema at 10 mg/kg, po preincubated for 1 hr followed by carrageenan challenge measured at 4 hrs by plethysmometer relative to control
Method in brief: (§2)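 Adult male albino Wistar animals, 25−30 g, in groups of five, 25 ± 2 °C, 12 h light/dark. Oral dosing, with PBS vehicle for controls. One hour later, 0.1 mL of 1% carrageenan was injected subplantar into the left hind paw. Paw volume was read by plethysmometer at 1, 2, 3 and 4 h relative to pre-injection. % inhibition = [(D0 − Dt)/D0] × 100 versus control group mean at each time. Mean ± SD, n = 5, Student's test.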

Rattus norvegicus [7] = experiment: Antiinflammatory activity in Wistar rat assessed as inhibition of carrageenan-induced paw edema at 10 mg/kg, po preincubated for 1 hr followed by carrageenan challenge measured at 3 hrs by plethysmometer relative to control; method in brief: as §2
Rattus norvegicus [8] = experiment: Antiinflammatory activity in Wistar rat assessed as inhibition of carrageenan-induced paw edema at 10 mg/kg, po preincubated for 1 hr followed by carrageenan challenge measured at 1 hr by plethysmometer relative to control; method in brief: as §2
Rattus norvegicus [9] = experiment: Antiinflammatory activity in Wistar rat assessed as inhibition of carrageenan-induced paw edema at 10 mg/kg, po preincubated for 1 hr followed by carrageenan challenge measured at 2 hrs by plethysmometer relative to control; method in brief: as §2

C/C1=C/CCC2=C[C@@H](OC2=O)C(C)(C)/C=C\C1=O
inhibition [1]: 32.9% | IC50 [2]: 23.8 µM | inhibition [3]: 22.6% | inhibition [4]: 15.5% | inhibition [5]: 44.4%

COC(=O)/C1=C\CC(C)(C)/C=C/C(=O)C(C)CCC1 (single isomer, unassigned; (-))
inhibition [1]: 24.6% | IC50 [2]: 220 µM | inhibition [3]: 16.7% | inhibition [4]: 8.73%

O=C(O)Cc1ccccc1Nc1c(Cl)cccc1Cl [DICLOFENAC SODIUM]
inhibition [1]: 41.7% | IC50 [2]: 4.14 µM | inhibition in vivo at 10 mg/kg (Rattus norvegicus [6]): 78.6% | inhibition in vivo at 10 mg/kg (Rattus norvegicus [7]): 73.7% | inhibition in vivo at 10 mg/kg (Rattus norvegicus [8]): 64.9% | inhibition [3]: 31.8% | inhibition [4]: 22.6% | inhibition in vivo at 10 mg/kg (Rattus norvegicus [9]): 71.5% | inhibition [5]: 70.2%
